# Experimental data from PubChem BioAssay AID522 (The Scripps Research Institute Molecular Screening Center, 2006).
# Screen size: about 65,000 compounds; about 1,200 (1.8%) were called active. What follows is part of a selection rich in actives, with near analogues and random picks from the rest. Values without a mark were called inactive.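 How the source made its calls: active means activation above the mean activation of all tested compounds plus 3 SD (cut at about 50% in these data); inactive means the rest.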
# Biological target: Steroidogenic factor 1 (Homo sapiens) (UniProt Q13285)
# Sequence (Q13285 whole entry, looked up, the tested form may be a part): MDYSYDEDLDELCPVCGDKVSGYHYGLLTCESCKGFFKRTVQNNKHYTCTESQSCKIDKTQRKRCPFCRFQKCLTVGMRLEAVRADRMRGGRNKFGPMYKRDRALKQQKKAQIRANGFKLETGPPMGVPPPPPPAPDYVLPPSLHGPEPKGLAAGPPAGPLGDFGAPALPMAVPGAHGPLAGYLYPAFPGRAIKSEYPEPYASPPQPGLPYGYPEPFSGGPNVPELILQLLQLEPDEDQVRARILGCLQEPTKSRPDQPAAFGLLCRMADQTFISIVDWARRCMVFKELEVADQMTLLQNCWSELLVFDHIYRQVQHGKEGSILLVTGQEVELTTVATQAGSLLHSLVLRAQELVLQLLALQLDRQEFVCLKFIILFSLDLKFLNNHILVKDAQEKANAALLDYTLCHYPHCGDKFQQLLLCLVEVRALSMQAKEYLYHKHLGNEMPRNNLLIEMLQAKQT
# Test: activators of human SF-1, primary screen, cell-based, CHO-K1, Gal4-SF-1 LBD, luciferase luminescence (AID 522)
# Conditions: CHO-K1 Gal4-SF-1 LBD luciferase reporter; at 10 µM; active compounds read high; % increase over DMSO SF-1-specific signal
# Method in brief: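 Assay system: CHO-K1 cells co-transfected with Gal4 DBD–human SF-1 LBD, 5xGal4 luciferase reporter / Input: 4,000 cells per well / Incubation: 20 h compound exposure at 37 °C after 1 h cell settling / Detection: SteadyLite luciferase luminescence / Control set: DMSO negative control and −SF1 background wells / Replication: one test per compound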
row,Compound,activation
1,Cn1c(=NC(=O)CSCC(=O)N2CCCCC2)sc2ccccc21,8.9%
2,COc1ccc(CNC(=O)c2c(C)cc(=O)oc2C)cc1OC,7.4%
3,O=C(NCc1cn2ccsc2n1)Nc1ccc(Cl)cc1,-1.8%
4,Cc1cc(N2C(=O)C(=O)/C(=C(/O)c3ccccc3)C2c2cccc(Br)c2)no1 (centres undefined),2.6%
5,COc1cc(OC)c(C(=O)NC2CCCCCC2)cc1OC,2%
6,O=C(c1c(Cl)nc2sccn12)N1CCCc2ccccc21,4.7%
7,COc1ccc(S(=O)(=O)NC2(C(F)(F)F)N=C3SCCN3C2=O)cc1 (centres undefined),19.3%
8,O=C(CSc1nnc2ccccn12)c1ccccc1,55.3% (active)
9,CCOC(=O)c1ccn(-c2nc(-c3ccco3)cc(C(F)(F)F)n2)n1,0.6%
10,COC(=O)c1ccc(NC(=O)C(C)N2C(=O)c3ccccc3C2=O)cc1 (centres undefined),11.6%
11,O=C(CCC(=O)N1CCN(S(=O)(=O)c2ccccc2)CC1)NC1CCCc2ccccc21 (centres undefined),-3.9%
12,Cn1c(=O)n(C)c2cc(C(=O)Nc3ccc4c(c3)OCO4)ccc21,21.2%
13,COc1ccc2[nH]c(=O)c(-c3noc(-c4ccc(F)cc4)n3)cc2c1,-0.1%
14,CCCCCCOC(=O)NCC(O)c1ccccc1 (centres undefined),52.5% (active)
15,CCc1nnc(NC(=O)c2c(O)c3c([nH]c2=O)CCCC3)s1,29.1%
16,CCN(CC)c1ccc(C(=O)OCC(=O)c2ccco2)cc1,53.6% (active)
17,CCOC(=O)c1cc(C)sc1NC(=O)C1CCC1,9.7%
18,O=C(c1cnn2ccccc12)N1CCc2ccccc21,111% (active)
19,CCOC(=O)c1nnn(CC(=O)Nc2cccc(F)c2)c1C(=O)OCC,2.1%
20,O=C(COC(=O)c1ccccc1C(=O)c1ccccc1)c1ccco1,-2.1%
21,COc1cc(C2C3C(=O)N(c4ccccc4)C(=O)C3ON2c2ccccc2)ccc1O (centres undefined),51.7% (active)
22,COC(=O)c1sc(NC(=O)c2ccc(OC)cc2OC)nc1C,-57.8%
23,CCOC(=O)c1c(C)[nH]c(C(=O)COc2ccc3c(c2)OCO3)c1C,28.5%
24,COc1ccccc1Cc1nc(-c2ccc(C)cc2)no1,16.4%
25,O=C(O)Cc1ccc(NC(=O)c2cccs2)cc1,-7.4%
26,CCOC(=O)C1CCN(C(=O)Cc2c(C(=O)O)[nH]c3ccccc23)CC1,-12.1%

row,Compound,activation
1,O=S(=O)(Nc1ccc2nc(-c3ccco3)[nH]c2c1)c1ccccc1,53.5% (active)
2,Cc1ccc(-c2noc(CN3CCN(Cc4ccccc4)CC3)n2)cc1,16.7%
3,Cc1ccc(C2CC(=O)NC(SCC(=O)OCc3ccccc3)=C2C#N)o1 (centres undefined),-4.2%
4,COc1ccc(Cn2nnc3c(=O)[nH]c(C4CCN(C(=O)c5ccccc5Cl)CC4)nc32)cc1,-2.2%
5,CCOC(=O)c1ccccc1NC(=O)CC1Nc2ccccc2NC1=O (centres undefined),3.2%
6,Fc1ccc2nc(Nc3nc4c(s3)CCCC4)sc2c1,90% (active)
7,CCCCOC(=O)c1[nH]c(C)c(C(=O)OC)c1C,77.7% (active)
8,Cc1ccc(-c2noc(CCC(N)=O)n2)cc1,9.8%
9,O=S(=O)(NCC1CCCO1)c1ccc2ccccc2c1 (centres undefined),-16.7%
10,CC(C)Cc1cc(C(=O)NCCc2ccccc2)no1,80.7% (active)
11,CCSc1nc(C)nc2c1oc1ccccc12,-10.2%
12,Cc1ccccc1-c1nnn(CC(=O)c2ccc(S(=O)(=O)N3CCCC3)cc2)n1,-10.4%
13,CC(=O)Nc1ccn(Cc2c(F)cccc2Cl)n1,42.1%
14,O=C(Nc1cccc2cccnc12)c1cccc(N2C(=O)CCC2=O)c1,9%
15,CC(C)c1ccc(NC(=O)NC2CCCCC2)cc1,100% (active)
16,O=C(CSc1nc2[nH]ncc2c(=O)n1-c1ccccc1)N1CCCc2ccccc21,22.2%
17,CCc1nnc(NC(=O)CCC(=O)O)s1,-8.1%
18,Nc1ncc(-c2cc3ccccc3oc2=O)s1,79.3% (active)
19,CCc1nnc(NC(=O)CSc2nnc(Cc3ccccc3)n2-c2ccc(OC)cc2)s1,-17.5%
20,CCOc1cccc(NC(=O)C2CCCN(S(=O)(=O)c3ccc(OC)cc3)C2)c1 (centres undefined),0.1%
21,CC(=O)N1CCC(C(=O)Nc2nc(-c3ccccc3)ns2)CC1,-1.6%
22,CC(=O)Nc1ccc(S(=O)(=O)N2CCN(CCCOc3cc(C)ccc3C)CC2)cc1,-14.5%
23,c1ccc(CSc2nnc(-c3ccco3)n2Cc2ccccc2)cc1,76% (active)
24,O=C(Nc1ncccn1)c1cccs1,18.9%
25,COc1cccc(-n2cc3c(c2-c2ccccc2)c(=O)n(C)c(=O)n3C)c1,-21.1%
26,CCOc1ccc(-c2nnc(-c3ccco3)o2)cc1,-48%

row,Compound,activation
1,CCOc1ccc(Nc2oc(Cc3ccccc3)nc2C#N)cc1,39.8%
2,Cn1c2c(c(=O)n(C)c1=O)C(c1ccc(O)cc1)Nc1ccccc1O2 (centres undefined),-0.7%
3,CC(=O)Cc1nsc(NC(=O)c2csc3c2CCCC3)n1,18%
4,CCc1nnc(NC(=O)C2CCCN2S(=O)(=O)c2ccccc2)s1 (centres undefined),-4.2%
5,Cc1nnc(SCCCn2c(N3CCCCC3)nc3c2c(=O)[nH]c(=O)n3C)s1,-12.6%
6,CCOC(=O)c1ccc(-n2c(C)nc3c(cnn3-c3ccccc3C)c2=O)cc1,17.1%
7,COc1ccc(CCNC(=O)c2cc(-c3ccc4c(c3)OCO4)on2)cc1OC,3.9%
8,COc1ccccc1N1CCN(C(=O)c2cc(-c3ccc(Br)cc3)on2)CC1,3.2%
9,CN(C(=O)COc1ccccc1)c1nnc(-c2ccncc2)s1,-6.7%
10,O=C(Cn1cnc2c(cnn2-c2ccccc2)c1=O)NCc1ccccc1,70.3% (active)
11,N#Cc1nc(Cc2ccccc2)oc1NCCc1ccccc1,63.4% (active)
12,C=CCn1c(=O)c2ccccc2n2c(SCC(=O)N3CCCc4ccccc43)nnc12,-8.3%
13,O=C(Nc1ccc2c(c1)OCCO2)c1ccncc1,20.3%
14,CCOc1cccc(C(=O)Nc2cccnc2)c1,6.8%
15,CCC(=O)Nc1cccc(NC(=O)c2cccnc2)c1,-0.4%
16,COc1ccc(S(=O)(=O)N2CCN(C(=O)c3cccs3)CC2)cc1OC,-5.5%
17,COc1cc(-c2nc(S(=O)(=O)c3ccc(Cl)cc3)c(N(C)C)o2)cc(OC)c1OC,-17.6%
18,N#C/C=C1\Sc2ccccc2C(=O)N1CC(=O)N1CCN(S(=O)(=O)c2ccccc2)CC1,53.6% (active)
19,C=C(C)COc1ccc(-c2n[nH]c(C)c2-c2ccccc2OC)c(O)c1,-12.7%
20,O=C(Nc1ccc(Cl)cc1)c1ccsn1,73.5% (active)
21,Cc1cc(C(=O)NCCCc2ccccc2)no1,16.8%
22,c1ccc(CSc2nnc(-c3ccco3)c(-c3ccco3)n2)cc1,0.5%
23,Cc1cc2nc(-c3ccc(NC(=O)c4cccnc4)cc3)oc2cc1C,54.8% (active)
24,CCCCC(CCC(=O)Nc1ccc(C(=O)OCC)cc1)C(=O)O (centres undefined),-8.4%
25,CCC1=C/C(=C\c2ccc3c(c2)OCO3)C(=O)S1,0.1%
26,Fc1cc(F)c2nc(N3CCOCC3)sc2c1,52.6% (active)

row,Compound,activation
1,N#Cc1c(NC(=O)CCCN2C(=O)c3ccccc3C2=O)oc(-c2ccccc2)c1-c1ccccc1,12.7%
2,CCCCOc1ccc(-c2nnc(-c3ccco3)o2)cc1,23.6%
3,O=C(CSc1nnc(-c2ccco2)n1CC1CCCO1)c1ccccc1 (centres undefined),16.7%
4,Cc1ccc(C(c2nnnn2CS(=O)(=O)c2ccc(C)cc2)N2CCC(C(N)=O)CC2)cc1 (centres undefined),-4.8%
5,O=C1CCC(C(=O)Nc2ccc(OC(F)F)cc2)N1 (centres undefined),-10.9%
6,COc1ccccc1CNC(=O)CCn1c(=O)sc2ccccc21,-21.4%
7,O=C(CSc1nnc(-c2ccco2)n1Cc1ccccc1)NC(=O)NCc1ccco1,-12.1%
8,OC(COc1ccc2ccccc2c1)CN1CCOCC1 (centres undefined),39.4%
9,O=C(Nc1nnc(CCc2ccccc2)s1)C1CCCO1 (centres undefined),21.6%
10,COc1ccc(-c2cn3ccsc3n2)cc1,53.3% (active)
11,CN(C(=O)CSc1nnnn1-c1ccccc1)C1CCCCC1,34.6%
12,CC(C)(C)NC(=O)c1cc(NC(=O)c2ccco2)cc(NC(=O)c2ccco2)c1,22%
13,CNC(=O)c1ccc2nc(NC(C)=O)sc2c1,6.1%
14,Cc1c(C(=O)NCC2CCCO2)sc2nc(-c3ccccc3)cn12 (centres undefined),9%
15,CC(C)(C)c1csc(NC2=NS(=O)(=O)c3ccccc32)n1,50.5% (active)
16,CN(C)CCSc1nc(N)c2c3c(sc2n1)COC(C)(C)C3,3.5%
17,COc1cc(OC)c(C(=O)Nc2ccc(N(C)C)cc2)cc1OC,51.4% (active)
18,COc1ccc(C2C(C(=O)Nc3ccccc3OC)=C(C)Nc3nnnn32)c(OC)c1 (centres undefined),-6.7%
19,CCOc1ccc2nc(NCCNS(=O)(=O)c3ccccc3)c(C#N)cc2c1,9.2%
20,O=C(Cn1c(=O)sc2ccccc21)Nc1ccc2c(c1)OCCO2,-9.9%
21,O=C(c1cc(-c2ccccc2O)on1)N1CCCC1,20.3%
22,CC(=O)Nc1ccc(S(=O)(=O)N2CCN(C3CCCCCCC3)CC2)cc1,-6.4%
23,CCOC(=O)N1CCN(C(=O)C2CCN(S(C)(=O)=O)CC2)CC1,10.2%
24,CCc1nnc(NC(=O)c2ccc(S(=O)(=O)NC3CCCCC3)cc2)s1,6.1%
25,COc1ccc(-n2nnc3c(=O)n(CC(=O)OCc4ccccc4)cnc32)cc1,9.3%
26,CNC(=O)NCCN1CCCC1=O,1%
